proKLK7 act: activates the human kallikrein-7 zymogen; P49862; purified proKLK7, EDANS-DABCYL substrate fluorescence; 100% is mature enzyme control, 0% vehicle; activation, % at 7 µM; 370,000 tested, 0.9% active; AID 652039;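 active means activation above the mean of all tested compounds plus 3 SD, computed per campaign excluding outliers beyond control limits, cut at about 13% in these data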
proCasp3 act: activators of human procaspase-3. activation, % at 8.5 µM. recombinant procaspase-3 D3A, Ac-DEVD-pNA absorbance 405 nm. AID 463141. 330,000 tested, 0.11% active;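 active means activation above the mean of all tested compounds plus 3 SD, cut at about 21% in these data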;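 further: 0% = DMSO alone and 100% = DMSO wells spiked with extra 5 µM PC-3 D3A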
Target sequence (P42574 whole entry D9A/D28A/D175A): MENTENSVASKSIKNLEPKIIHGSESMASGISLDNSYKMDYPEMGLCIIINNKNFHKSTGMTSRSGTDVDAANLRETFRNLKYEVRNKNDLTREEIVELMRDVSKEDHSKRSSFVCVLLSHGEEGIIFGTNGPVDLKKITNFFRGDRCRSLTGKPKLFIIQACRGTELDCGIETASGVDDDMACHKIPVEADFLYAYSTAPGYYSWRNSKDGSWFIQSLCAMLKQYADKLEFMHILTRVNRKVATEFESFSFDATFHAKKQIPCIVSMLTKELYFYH
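Evaluation: percent activation relative to control range; Material: Procaspase-3 D3A mutant, all three cleavage aspartates alanine; Compound: single dose, 8.5 µM nominal compound, 0.8% DMSO; Replication: one well per compound; Signal: absorbance at 405 nm, 0 and 120 min; Schedule: 1 h preincubation plus 2 h reaction at 25 °C.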
proCasp7 act: counter-screen for procaspase-3 activators: activators of human procaspase-7; recombinant procaspase-7, Ac-DEVD-pNA absorbance 405 nm; D23A/D198A/D206A triple mutant, cannot self-cleave; scale: DMSO 0, 5 µM enzyme 100; activation, % at 8.5 µM; 330,000 tested, 0.093% active; AID 463210;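 active means percent activation above the screen-wide mean plus 3 SD, cut at about 25% in these data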
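Test system: Procaspase-7 triple mutant (PC-7 D3A). Also added: Ac-DEVD-pNA substrate, 400 µM as added. Schedule: 1 h enzyme–compound preincubation and 2 h substrate reaction, both 25 °C. Signal: p-Nitroaniline absorbance at 405 nm, read at 0 and 120 min. Control set: low DMSO alone, high DMSO plus 5 µM PC-7.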
Neddyl block: cullin neddylation inhibition; P61081+Q13564; TR-FRET cullin neddylation, biochemical; calls only at 25 µM; 360,000 tested, 0.58% active; AID 651699; in the data active means inhibition above about 36%
Neddyl inh conf: confirmation of human cullin neddylation inhibitors; calls only at 25 µM; shares compounds with Neddyl block; AID 652217; 1,800 tested, 13% active; TR-FRET cullin neddylation biochemical assay; in the data active means inhibition above about 40%;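 further: neddylation substrate is the cullin 1 ring ligase complex with SKP2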
Active calls of the source: *; i = inactive; · = not tested or not shown; + = active, no number. Shown are actives, neighbours in structure and some others; about 1.6% of the full set was active somewhere.

SMILES | proKLK7 act | proCasp3 act | proCasp7 act | Neddyl block | Neddyl inh conf
Cc1ccc(/C=C/C(=O)c2ccccc2O)cc1 | 0.6 | 6.6 | -3.2 | i | ·
COC(=O)c1cc2c(c3c4cc(F)ccc4n(S(=O)(=O)c4ccc(C)cc4)c13)C(=O)N(Cc1ccc(N(C)C)cc1)C2 | 0.5 | · | · | · | ·
CC(C)Oc1ccc(C(=O)N/N=C/c2ccc(-c3ccc(S(=O)(=O)Nc4ncccn4)cc3)o2)cc1 | 1.3 | -2.4 | -0.7 | + | ·
COC(=O)[C@H](C(C)C)N1CCc2nnn(Cc3ccc(C)cc3)c2-c2cc(F)ccc2S1(=O)=O | 0.1 | · | · | · | ·
CCOC(=O)/C(C#N)=C/c1ccc(OC)c(OC)c1 | -0.7 | 1.6 | 9.0 | i | ·
COc1cc(/C=N/NC(=O)CCOc2ccccc2C)cc(Br)c1O | -1.1 | -2.4 | -11.8 | + | +
COc1cccc2cc(C(=O)NCCN3CCOCC3)oc12 | 0.1 | -3.3 | 2.2 | + | i
COc1ccc(-c2ccnc3c(Br)c(C)nn23)cc1 | 1.3 | 1.8 | -10.3 | i | ·
O=[N+]([O-])c1ccc(COc2ccccc2CO)cc1 | 0.7 | · | · | · | ·
Cc1cc(=O)oc2cc(OCC(=O)NC3(C#N)CCCCC3)c(Cl)cc12 | 2.0 | · | · | + | i
Cc1cc(C)c2c(=O)n3c(nc2c1)C(Cc1ccc(O)cc1)NC(=O)c1cc2ccccc2cc1-3 (stereo not given) | -2.1 | · | · | i | ·
COc1cc2oc(-c3ccc(O)cc3)cc(=O)c2c(OC)c1O | -3.4 | · | · | + | i
O=C(O)c1c2c(nc3ccccc13)/C(=C/c1ccc(OC(F)F)cc1)CCC2 | 2.5 | 4.2 | -0.5 | i | ·
COc1cc2c(cc1OC)C(c1c(Cl)cccc1Cl)=NCC2 | 3.6 | · | · | i | ·
CCOc1ccc(NC(=O)c2ccc(NS(=O)(=O)c3cccs3)cc2)cc1 | 0.1 | -2.5 | 3.4 | i | ·
Cc1nc2c(C(=O)N3CCN(c4ccccn4)CC3)cnn2c(C)c1Cc1cccc(Cl)c1 | 0.5 | 2.3 | 3.4 | + | i
O=C(Nc1ccc(F)cc1)OCc1cn(Cc2ccc(F)cc2F)nn1 | 0.0 | · | · | · | ·
COc1ccccc1NC(=S)N/N=C1\CC(C)(C)Oc2ccc(O)cc21 | -10.5 | -11.7 | -7.0 | + | i
O=C1CCC2(CCCCC2)N1CCCO | 0.0 | · | · | · | ·
COc1ccc(C(CNC(=O)c2oc3ccc(OC)cc3c2C)N2CCCC2)cc1 (stereo not given) | 3.1 | 0.1 | 2.3 | + | ·
CC1(C)CC(=O)N(CC(=O)N2CCN(c3cccc(Cl)c3Cl)CC2)c2ccccc2S1(=O)=O | 0.1 | · | · | · | ·
Cc1sc2nc(COC(=O)CNC(=O)c3cc(F)ccc3F)[nH]c(=O)c2c1C | -0.7 | · | · | · | ·
CCc1cc(=O)oc2cc(OCc3nn[nH]n3)ccc12 | · | 1.9 | -0.1 | + | i
COc1ccc(-n2nnc3c(SCC(=O)Nc4ccccc4F)ncnc32)cc1 | 0.4 | 1.8 | -7.4 | + | i
C[C@@H]1ON(C)[C@H]2C[C@H]3c4[nH]c5cccc(-c6ccc7c(c6)OCO7)c5c4CCN3C(=O)[C@@H]12 | -2.8 | · | · | · | ·
SMILES | proKLK7 act | proCasp3 act | proCasp7 act | Neddyl block | Neddyl inh conf
O=[N+]([O-])c1cccc(C2=Nn3c(nnc3-c3ccccc3)SC2)c1 | 0.1 | · | · | · | ·
CSc1nnc(-c2sc3cc(C(F)(F)F)cnc3c2-c2ccccn2)n1C | 0.3 | 3.0 | -1.8 | + | i
Nc1c(C(=O)Nc2ccc3c(c2)OCCO3)nnn1Cc1ccc(F)cc1 | -0.4 | 2.5 | 7.8 | + | i
CCOc1ccc(-n2c(O)c(/C=N/NC(=O)C3COc4ccccc4O3)c3ccccc3c2=O)cc1 (stereo not given) | -10.3 | -50.1 | -46.2 | + | i
COC(=O)C1=CN(c2cc(C)cc(C)c2)C=C(C(=O)OC)C1c1ccc(OC)c(O)c1 | -0.7 | -1.5 | 4.8 | + | +
COc1ccc(NC(=S)N/N=C2\CC(C)(C)Oc3ccc(O)cc32)cc1 | -5.6 | -5.0 | -3.0 | + | i
CCCOc1ccc(-c2nc(C#N)c(N3CCc4ccccc4C3)o2)cc1 | -0.3 | -6.4 | 1.2 | + | i
O=C(NCC1COCCO1)C1CCN(S(=O)(=O)c2cccc3ccccc23)CC1 (stereo not given) | -0.3 | · | · | · | ·
CCn1c(Cc2cccs2)nnc1SCC(=O)Nc1ccc2c(c1)OCCO2 | 0.6 | · | · | · | ·
